A selection: hits, their analogues and other compounds. The true share with any hit is near 7.4%.
JNK3 inh = inhibitors of human JNK3 kinase | purified JNK3 kinase activity, HTS | inhibition, % at 8 µM | 60,000 tested, 0.61% active | AID 746; in the data active = inhibition above about 17%;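 note: 0% = DMSO and 100% = reference inhibitor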
M1 agonist = activates the M1 muscarinic receptor; CHO-M1 cells, Fluo-4 calcium fluorescence, agonist mode; active compounds read high; B-score at 10 µM; 64,000 tested, 3% active;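 active = fluorescence rise, raw or as B-score row- and column-corrected plate score, outside the 99.7% band of its plate's samples, either direction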
Jurkat tox 60K = cytotoxic compounds reducing Jurkat cell viability. 56,000 tested, 1.2% active. Jurkat E6.1 viability, ATP luminescence, 48 h. inhibition, % at 4 µM. AID 463;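 active = inhibition above the mean inhibition of all tested compounds plus 3 SD, cut at about 28% in these data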
S1P1 ag pot = activates or potentiates agonism at human S1P1 receptor | S1P1 CRE-bla cells, forskolin, beta-lactamase FRET, potentiator mode; S1P1 agonist co-added at EC20, 2 nM; 100% = saturating reference agonist, 0% = basal | activation, % at 9.5 µM | 56,000 tested, 0.57% active;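 active = activation above a cutoff set at the mean activation of all tested compounds plus 3 SD, cut at about 54% in these data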;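 note: forskolin at 4 µM as EC80 and the EC20 agonist is SEW2871; 100% = SEW2871 at its EC100 plus forskolin at EC80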
M1 antag = blocks the rat M1 muscarinic receptor response to acetylcholine; P08482; CHO-M1 cells, Fluo-4 calcium, ACh EC80 antagonist mode; active compounds read low; B-score at 10 µM; 64,000 tested, 3.4% active; AID 628;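 active = calcium fluorescence response, raw or row-and-column corrected B-score, differing from the plate sample mean either way at a set confidence level, mostly lower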
Target sequence (P08482 whole entry, looked up): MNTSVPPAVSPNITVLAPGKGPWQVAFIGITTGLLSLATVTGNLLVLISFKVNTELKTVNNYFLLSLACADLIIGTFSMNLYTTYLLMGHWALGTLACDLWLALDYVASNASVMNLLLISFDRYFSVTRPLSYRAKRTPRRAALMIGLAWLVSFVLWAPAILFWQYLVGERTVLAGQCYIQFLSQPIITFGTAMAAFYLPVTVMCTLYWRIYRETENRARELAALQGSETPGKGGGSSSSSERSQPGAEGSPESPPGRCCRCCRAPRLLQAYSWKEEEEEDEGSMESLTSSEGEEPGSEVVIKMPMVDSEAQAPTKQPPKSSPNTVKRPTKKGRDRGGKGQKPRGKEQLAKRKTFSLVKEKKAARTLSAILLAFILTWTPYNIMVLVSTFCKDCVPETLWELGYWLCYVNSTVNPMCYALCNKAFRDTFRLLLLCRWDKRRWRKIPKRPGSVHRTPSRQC
S1P3 ag = activates the human S1P3 receptor. 60,000 tested, 0.1% active. AID 373. Q99500. S1P3 NFAT-BLA reporter cells, agonism, FRET ratio; relative to 1 µM S1P, basal subtracted. activation, % at 4.5 µM;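 active = activation above the screen-wide mean plus 3 SD, cut at about 4.5% in these data, passing the limit was not always enough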
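Material: Human S1P3 NFAT-BLA reporter CHO cells | Incubation: Overnight plating, 4 h compound 37 °C, 2 h substrate RT | Signal: FRET β-lactamase substrate fluorescence, excitation 405 nm, 460/535 nm emission ratio, background-subtracted | Compound: 4.5 µM final, single dose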
M1 antag confirm = M1 muscarinic receptor (rat) antagonism, confirmed; calcium response (max-min fluorescence) at 10 µM; CHO-M1 cells, Fluo-4 calcium, ACh EC80 antagonism; active compounds read low; AID 677; 1,700 tested, 43% active; shares compounds with M1 antag;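 active = calcium response below the same-plate mean of wells given acetylcholine alone at its 80%-effect dose, minus 3 SD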;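 note: raw fluorescence intensity difference in arbitrary instrument units and not normalized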
mGluR4 antag = acts on human mGluR4 in M1 antagonist selectivity test; 1,700 tested, 0.9% active; fluorescence response (max-min) at 10 µM; CHO-mGluR4 calcium flux, Fluo-4 fluorescence, glutamate EC80; active compounds read low; shares compounds with M1 antag;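 active = fluorescence response below the plate's average for near-maximal glutamate wells, less 3 SD of those wells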;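 note: raw unnormalized fluorescence span taken in the window right after glutamate addition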
The depositor's hits bear a star; x = no result given.

SMILES	JNK3 inh	M1 agonist	Jurkat tox 60K	S1P1 ag pot	M1 antag	S1P3 ag	M1 antag confirm	mGluR4 antag
CCOC(=O)N1CCC2(CC1)CC(=O)c1c(ccc3oc(C(=O)O)c(C)c13)O2	7	0.044	-9	-10	-3.3*	-1	668	242
CCCCNC(=O)N1CCOCCOCCN(C(=O)NCCCC)CCOCC1	-4	0.059	x	6	-2.3*	-4	589	244
O=C(OCCCN1CCCC1)C1(c2ccccc2)CCCC1	-5	0.039	x	9	-18*	-4	27*	261
CCn1c(=O)cc(OCC(=O)O)c2ccccc21	4	0.63	7	-2	0.1	-1	x	x
COc1ccc2c(c1)S/C(=C\C(=O)c1ccncc1)N2C	-8	-0.87	-7	-24	0.15	-1	x	x
CCn1c(SCC(=O)O)nnc1C1CCCCC1	7	-0.82	-2	-4	-4.7*	0	562	178
COCCOC(=O)C1=C(C)NC2=C(C(=O)CC(C)(C)C2)C1c1cc2c(cc1Br)OCO2 (stereo not drawn)	-3	0.023	4	-39	0.18	-1	x	x
COc1ccc(-c2noc(CN(C)S(=O)(=O)c3ccccc3)n2)cc1OC	-6	-0.51	2	-4	-0.36	-1	x	x
O=C(c1ccc(NS(=O)(=O)c2ccccc2)cc1)N1CCCC1	-7	-0.38	3	-2	0.14	0	x	x
c1ccc(CCN2CN(CCCN3CCOCC3)c3nc4ccccc4n3C2)cc1	-9	-0.23	1	-13	-1.9*	-1	442	187
O=C(CN(c1ccccc1)S(=O)(=O)c1ccccc1)N1CCN(Cc2ccc3c(c2)OCO3)CC1	-9	-0.099	6	19	-4.1*	-2	436*	242
CCn1c(CNC(=O)c2ccco2)nnc1SCC(=O)Nc1cc(C(F)(F)F)ccc1Cl	-1	0.26	10	-6	-1.2*	0	659	184
Cc1sc2nc(CN3CCCC3)nc(N3CCN(S(=O)(=O)c4cccs4)CC3)c2c1C	x	-0.21	x	x	-3.9*	x	410*	217
COC(=O)CSc1nc(-c2ccccc2)cc(-c2ccco2)c1C#N	4	-0.38	0	-36	-0.33	1	x	x
CCOc1cc(S(=O)(=O)NCc2ccccc2)ccc1F	-2	-1.2	4	-12	-0.34	0	x	x
CC(=O)c1ccccc1NS(=O)(=O)c1c(C)nn(-c2ccccc2)c1C	5	-0.87	7	5	-3.4*	-1	569	241
CCOc1cccc(C2C(C(=O)c3ccc(C)o3)=C(O)C(=O)N2Cc2ccncc2)c1 (stereo not drawn)	8	0.54	-7	11	0.047	-1	x	x
CCOC(=O)Cn1c(=O)oc2cc(S(=O)(=O)NCCc3ccc(OCC)c(OCC)c3)ccc21	-2	-0.15	-2	-1	-2.3*	0	650	198
COCCCNC(=O)c1cc2c(s1)CS(=O)(=O)C2	x	0.13	x	x	-0.45	x	x	x
CCOC(=O)c1c(NC(=O)CN2CCOCC2)sc2c1CC(C)(C)OC2	6	0.74	x	-13	-0.015	-4	x	x
CCOC(=O)c1sc2ncnc(NCC(c3cccs3)N(C)C)c2c1C (stereo not drawn)	2	-0.23	-7	20	-3.4*	0	496*	188
Cc1nc(SCC(=O)c2ccccc2)c(C#N)c(-c2ccco2)c1C(=O)NCc1ccco1	12	1.1	x	-3	0.28	-1	x	x
COc1ccc(-n2c(SCC(N)=O)nc3sc4c(c3c2=O)CCN(C)C4)cc1	4	-1.1	x	0	0.51	-2	x	x
COCc1nnc(NC(=O)c2ccc(S(=O)(=O)N(C)C3CCCCC3)cc2)o1	4	0.14	10	14	0.43	-1	x	x
CCCCCC(=O)Nc1ccc(N2CCN(CC)CC2)c(Cl)c1	3	0.38	-1	-10	-11*	-1	46*	259

Screens (PubChem)
